# Assay results from different studies.
# Compare with care: the assays were run in different laboratories.
# Target: Mitogen-activated protein kinase 13 (MAPK13, Homo sapiens, UniProt O15264)
# Sequence (O15264 1-365, as in one of the studies): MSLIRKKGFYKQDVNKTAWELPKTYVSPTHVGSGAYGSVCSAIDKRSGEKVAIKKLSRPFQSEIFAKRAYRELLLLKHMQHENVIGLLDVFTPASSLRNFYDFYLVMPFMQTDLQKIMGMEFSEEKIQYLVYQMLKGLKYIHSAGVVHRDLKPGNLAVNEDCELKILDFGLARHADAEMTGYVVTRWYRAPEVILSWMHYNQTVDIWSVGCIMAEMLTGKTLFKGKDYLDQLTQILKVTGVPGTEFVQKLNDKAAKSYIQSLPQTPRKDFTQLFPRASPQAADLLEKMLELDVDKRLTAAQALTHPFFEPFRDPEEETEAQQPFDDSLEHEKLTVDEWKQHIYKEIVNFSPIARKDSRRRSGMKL
Compound,assay,conditions,remaining binding
C=CC(=O)N1CCC(C(=O)NCC(=O)N2CCN(c3nc(-c4cnc(N)nc4C(F)F)nc(N4CCOCC4)n3)CC2)CC1,"binding, competition with immobilised ligand",1 µM,99%
N[C@@H]1CCN(c2nccc(-c3cnn4ncccc34)n2)C1,binding,1 µM,100%
COc1ncc2cc3ccccc3nc2c1C#N,"cell-free assay, competition with immobilised ligand",5 µM,79%
Nc1ncc2c(n1)-c1c([nH]c3ccc(C#CC4CC4)cc13)CCCC2,"binding, competition with immobilised ligand",1 µM,100%
O=C(NCCCN1CCOCC1)c1ccc(Nc2nccc(-c3cc4ccccc4s3)n2)cc1,"binding, competition with immobilised ligand",1 µM,100%
C[C@@]1(Cc2ccc(C#N)cc2)C(=O)N(c2cc(Cl)cc(Cl)c2)c2ncc(C(=O)NC3(c4nc(C5CCC5)no4)CC3)n21,"cell-free assay, competition with immobilised ligand",1 µM,100%
O=C(NCCCN1CCOCC1)c1ccc(Nc2ncc(Cl)c(-c3ccc(Cl)s3)n2)cc1,"binding, competition with immobilised ligand",1 µM,100%
O=C(O)[C@H]1[C@H](Cn2nnc3ccccc3c2=O)CC[C@@H]1C(=O)c1ccc(OCCC2CCOCC2)cc1,"cell-free assay, competition with immobilised ligand",1 µM,97%
CC1CCCN1c1nccc(-c2cnn3ncccc23)n1 (stereo not shown),binding,1 µM,100%
O=C(Nc1cnc(Oc2ccc(F)cc2)nc1)N1CCc2ncccc2[C@@H]1c1ccc(F)cc1,"cell-free assay, competition with immobilised ligand",1 µM,100%
COc1ccnn2ncc(-c3ccnc(N(C)C)n3)c12,binding,1 µM,100%
O=C(Nc1c[nH]nc1C(=O)NC1CCNCC1)c1cc(F)cc(F)c1,"binding, competition with immobilised ligand",1 µM,92%
Cc1cc(NC(=O)c2cccc(S(F)(F)(F)(F)F)c2)cc(-n2ccn3nc(-c4cccnc4)cc23)c1,"cell-free assay, competition with immobilised ligand",1 µM,79.6%
c1cncc(-c2cccc(Nc3nccc(NC4CCCCC4)n3)c2)c1,"binding, competition with immobilised ligand",10 µM,86%
Cc1cnn2ncc(-c3ccnc(N(C)C)n3)c2c1,binding,1 µM,100%
Cc1c[nH]c2nccc(Oc3c(F)cc(Nc4cc(Cl)nc(N)n4)cc3F)c12,"cell-free assay, competition with immobilised ligand",0.1 µM,89%
C[C@@H]1CCN(c2nccc(-c3cnn4ncccc34)n2)C1,binding,1 µM,93%
COc1cnc(Nc2cccc(S(N)(=O)=O)c2)nc1N1CCN(c2ccccc2)CC1,"binding, competition with immobilised ligand",1 µM,100%
CN([C@@H]1CCc2c(CC(=O)O)c3cc(S(C)(=O)=O)ccc3n2C1)S(=O)(=O)c1ccc(F)cc1,"cell-free assay, competition with immobilised ligand",1 µM,68%
O=C(c1ccc(Nc2ncc(Cl)c(-c3ccc(Cl)s3)n2)cc1)N1CCC(N2CCCC2)CC1,"binding, competition with immobilised ligand",1 µM,100%
c1cnn2ncc(-c3ccnc(N4CCC45COC5)n3)c2c1,binding,1 µM,78%
CS(=O)(=O)NCC[C@H](NC(=O)c1cncc2c1cnn2-c1ccc(F)cc1)c1ccnc(S(C)(=O)=O)c1,"cell-free assay, competition with immobilised ligand",1 µM,100%
